# Calls of active or inactive are those of the source. The calls are words filed in the database; no cut-off is given here.
# Tests used:
# Homo sapiens = species on record: Homo sapiens; assay: Selectivity ratio of Kd for human partial length RIPK1 (M1 to K305 residues) expressed in bacterial expression system to Kd for wild-type human partial length RIPK3 (M1 to Q307 residues) expressed in bacterial expression system
# [1] = target: T1, Receptor-interacting serine/threonine-protein kinase 1 (Homo sapiens, UniProt Q13546); assay: Binding affinity to wild-type human partial length RIPK1 (M1 to K305 residues) expressed in bacterial expression system at 5 uM after 1 hr by quantitative PCR based KINOMEscan assay
# T1 sequence (Q13546 whole entry): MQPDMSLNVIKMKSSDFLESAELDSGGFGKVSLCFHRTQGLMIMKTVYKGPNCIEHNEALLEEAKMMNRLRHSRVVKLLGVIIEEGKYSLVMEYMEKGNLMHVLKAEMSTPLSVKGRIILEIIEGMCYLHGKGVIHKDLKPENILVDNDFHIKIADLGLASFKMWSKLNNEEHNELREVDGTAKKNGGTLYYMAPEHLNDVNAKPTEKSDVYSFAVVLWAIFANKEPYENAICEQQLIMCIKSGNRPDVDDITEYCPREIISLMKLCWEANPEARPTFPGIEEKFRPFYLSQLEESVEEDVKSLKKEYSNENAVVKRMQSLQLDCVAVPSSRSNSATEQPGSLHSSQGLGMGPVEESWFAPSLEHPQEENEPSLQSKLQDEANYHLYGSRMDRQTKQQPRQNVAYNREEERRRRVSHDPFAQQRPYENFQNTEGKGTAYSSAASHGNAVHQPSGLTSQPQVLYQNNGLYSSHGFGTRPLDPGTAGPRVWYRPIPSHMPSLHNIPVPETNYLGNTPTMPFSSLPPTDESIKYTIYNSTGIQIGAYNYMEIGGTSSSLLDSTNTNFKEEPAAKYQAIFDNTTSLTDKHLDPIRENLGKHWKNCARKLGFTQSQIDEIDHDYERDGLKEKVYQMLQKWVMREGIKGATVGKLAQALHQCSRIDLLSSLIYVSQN
# [2] = target: RAF proto-oncogene serine/threonine-protein kinase (Homo sapiens) (UniProt P04049); assay: Inhibition of wild-type human partial length RAF1 (I330 to T640 residues) expressed in bacterial expression system assessed as enzyme remaining activity at 1000 nM by Kinomescan method relative to control
# Sequence of RAF proto-oncogene serine/threonine-protein kinase (Homo sapiens) (P04049 whole entry, the tested form may be a part): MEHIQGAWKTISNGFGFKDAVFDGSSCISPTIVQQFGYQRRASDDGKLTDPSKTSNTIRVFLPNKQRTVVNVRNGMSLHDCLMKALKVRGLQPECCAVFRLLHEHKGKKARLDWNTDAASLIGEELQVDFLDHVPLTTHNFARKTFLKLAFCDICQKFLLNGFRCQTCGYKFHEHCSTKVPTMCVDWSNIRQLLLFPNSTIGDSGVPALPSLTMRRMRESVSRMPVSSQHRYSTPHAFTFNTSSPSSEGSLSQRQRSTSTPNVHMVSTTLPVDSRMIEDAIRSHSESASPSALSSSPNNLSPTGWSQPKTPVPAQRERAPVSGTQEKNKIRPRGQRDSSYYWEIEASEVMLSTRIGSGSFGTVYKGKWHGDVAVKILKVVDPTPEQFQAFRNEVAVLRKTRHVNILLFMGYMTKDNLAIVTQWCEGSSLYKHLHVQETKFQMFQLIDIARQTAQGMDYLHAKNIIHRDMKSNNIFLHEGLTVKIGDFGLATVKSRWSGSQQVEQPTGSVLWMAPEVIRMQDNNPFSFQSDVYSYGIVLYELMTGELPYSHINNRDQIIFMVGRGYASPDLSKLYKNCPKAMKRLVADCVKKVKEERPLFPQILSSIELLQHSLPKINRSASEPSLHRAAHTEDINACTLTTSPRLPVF
# [3] = target: Cyclin-dependent kinase 2 (Homo sapiens) (UniProt P24941); assay: Inhibition of wild-type human full length CDK2 (M1 to L298 residues) expressed in bacterial expression system assessed as enzyme remaining activity at 1000 nM by Kinomescan method relative to control
# [4] = target: Mitogen-activated protein kinase 8 (Homo sapiens) (UniProt P45983); assay: Inhibition of wild-type human full length JNK1 (M1 to Q384 residues) expressed in mammalian expression system assessed as enzyme remaining activity at 1000 nM by Kinomescan method relative to control
# Sequence of Mitogen-activated protein kinase 8 (Homo sapiens) (P45983 whole entry, the tested form may be a part): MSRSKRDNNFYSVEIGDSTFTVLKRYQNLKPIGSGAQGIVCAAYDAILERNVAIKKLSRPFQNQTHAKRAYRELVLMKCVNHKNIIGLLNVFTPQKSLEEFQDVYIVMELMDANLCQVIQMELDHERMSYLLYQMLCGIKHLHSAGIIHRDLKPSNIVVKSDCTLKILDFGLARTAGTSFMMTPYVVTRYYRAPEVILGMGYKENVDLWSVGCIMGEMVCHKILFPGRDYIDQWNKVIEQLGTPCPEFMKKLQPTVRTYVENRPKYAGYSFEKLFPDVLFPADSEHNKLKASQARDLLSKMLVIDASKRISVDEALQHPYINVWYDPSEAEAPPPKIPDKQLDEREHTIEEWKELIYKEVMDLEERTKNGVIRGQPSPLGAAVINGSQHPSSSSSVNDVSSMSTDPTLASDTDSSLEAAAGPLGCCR
# [5] = target: Platelet-derived growth factor receptor alpha (Homo sapiens) (UniProt P16234); assay: Inhibition of wild-type human partial length PDGFRA (V575 to D1002 residues) expressed in mammalian expression system assessed as enzyme remaining activity at 1000 nM by Kinomescan method relative to control
# Sequence of Platelet-derived growth factor receptor alpha (Homo sapiens) (P16234 whole entry, the tested form may be a part): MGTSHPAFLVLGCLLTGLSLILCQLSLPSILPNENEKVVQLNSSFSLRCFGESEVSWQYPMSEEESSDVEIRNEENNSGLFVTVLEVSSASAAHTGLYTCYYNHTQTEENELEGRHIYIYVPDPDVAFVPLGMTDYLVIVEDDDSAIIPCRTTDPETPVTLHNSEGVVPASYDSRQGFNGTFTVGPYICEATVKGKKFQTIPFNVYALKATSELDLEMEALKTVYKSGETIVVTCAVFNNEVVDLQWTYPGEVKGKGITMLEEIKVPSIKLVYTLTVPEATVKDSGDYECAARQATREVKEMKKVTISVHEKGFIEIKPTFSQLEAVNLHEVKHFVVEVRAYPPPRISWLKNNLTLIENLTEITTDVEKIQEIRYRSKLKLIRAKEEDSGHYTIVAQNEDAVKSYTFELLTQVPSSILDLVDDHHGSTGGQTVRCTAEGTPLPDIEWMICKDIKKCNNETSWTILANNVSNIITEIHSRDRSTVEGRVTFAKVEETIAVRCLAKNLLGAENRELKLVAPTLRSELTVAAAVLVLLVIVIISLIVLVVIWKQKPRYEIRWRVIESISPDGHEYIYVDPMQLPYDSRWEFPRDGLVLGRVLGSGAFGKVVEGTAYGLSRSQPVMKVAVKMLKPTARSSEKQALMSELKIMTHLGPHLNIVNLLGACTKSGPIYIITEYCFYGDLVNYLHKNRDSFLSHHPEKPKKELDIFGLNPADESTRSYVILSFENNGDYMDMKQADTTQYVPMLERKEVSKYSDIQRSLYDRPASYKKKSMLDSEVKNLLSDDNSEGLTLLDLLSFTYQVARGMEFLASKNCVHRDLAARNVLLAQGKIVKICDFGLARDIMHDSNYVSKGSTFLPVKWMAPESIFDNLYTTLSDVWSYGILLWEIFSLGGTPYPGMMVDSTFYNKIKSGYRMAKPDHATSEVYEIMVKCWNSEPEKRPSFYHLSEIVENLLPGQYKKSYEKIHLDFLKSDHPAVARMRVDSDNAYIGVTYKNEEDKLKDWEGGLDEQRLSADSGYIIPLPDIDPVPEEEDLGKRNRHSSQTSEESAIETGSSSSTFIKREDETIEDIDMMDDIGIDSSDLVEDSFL
# [6] = target: Hepatocyte growth factor receptor (Homo sapiens) (UniProt P08581); assay: Inhibition of wild-type human partial length MET (D1010 to S1367 residues) expressed in bacterial expression system assessed as enzyme remaining activity at 1000 nM by Kinomescan method relative to control
# Sequence of Hepatocyte growth factor receptor (Homo sapiens) (P08581 whole entry, the tested form may be a part): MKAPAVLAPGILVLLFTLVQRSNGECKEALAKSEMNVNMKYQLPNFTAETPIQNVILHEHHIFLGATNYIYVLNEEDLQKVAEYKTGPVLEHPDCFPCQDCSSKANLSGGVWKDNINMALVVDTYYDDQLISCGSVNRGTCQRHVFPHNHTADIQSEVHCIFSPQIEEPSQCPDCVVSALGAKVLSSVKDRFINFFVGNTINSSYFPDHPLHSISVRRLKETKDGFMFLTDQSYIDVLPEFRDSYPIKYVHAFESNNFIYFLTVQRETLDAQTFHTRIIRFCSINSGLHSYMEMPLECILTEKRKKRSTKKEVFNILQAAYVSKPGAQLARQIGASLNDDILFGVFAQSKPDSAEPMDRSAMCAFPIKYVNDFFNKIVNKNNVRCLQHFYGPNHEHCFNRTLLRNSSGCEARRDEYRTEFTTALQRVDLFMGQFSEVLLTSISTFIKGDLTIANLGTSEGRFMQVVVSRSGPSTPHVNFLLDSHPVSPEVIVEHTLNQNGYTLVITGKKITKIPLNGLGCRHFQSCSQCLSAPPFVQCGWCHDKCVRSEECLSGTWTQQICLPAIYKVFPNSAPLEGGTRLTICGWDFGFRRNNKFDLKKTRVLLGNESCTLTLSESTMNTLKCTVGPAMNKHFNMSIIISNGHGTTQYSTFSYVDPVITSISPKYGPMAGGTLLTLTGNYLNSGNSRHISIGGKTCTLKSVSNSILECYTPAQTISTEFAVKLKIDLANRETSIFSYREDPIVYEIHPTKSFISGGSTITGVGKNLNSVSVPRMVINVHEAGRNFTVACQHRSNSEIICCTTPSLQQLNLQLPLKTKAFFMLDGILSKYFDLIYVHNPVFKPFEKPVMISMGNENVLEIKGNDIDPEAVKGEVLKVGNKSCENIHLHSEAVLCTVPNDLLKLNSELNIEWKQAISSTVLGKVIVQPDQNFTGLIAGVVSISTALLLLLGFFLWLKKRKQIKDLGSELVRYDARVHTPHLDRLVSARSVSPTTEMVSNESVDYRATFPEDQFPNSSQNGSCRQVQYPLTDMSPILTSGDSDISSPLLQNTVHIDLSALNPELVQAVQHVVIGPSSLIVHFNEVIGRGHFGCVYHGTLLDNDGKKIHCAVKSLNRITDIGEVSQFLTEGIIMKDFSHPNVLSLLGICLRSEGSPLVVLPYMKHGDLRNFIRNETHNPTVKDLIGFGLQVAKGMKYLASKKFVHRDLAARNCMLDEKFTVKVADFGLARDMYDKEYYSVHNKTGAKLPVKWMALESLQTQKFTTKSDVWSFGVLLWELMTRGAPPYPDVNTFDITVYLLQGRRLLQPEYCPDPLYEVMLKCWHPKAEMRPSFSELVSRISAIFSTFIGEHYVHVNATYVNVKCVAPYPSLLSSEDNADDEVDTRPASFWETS
# HT-29 [7] = assay: Cytoprotection against TNFalpha/cycloheximide/Z-VAD-fmk-induced necroptosis in human HT-29 cells at 3 uM treated prior to TNFalpha/cycloheximide/Z-VAD-fmk stimulation and measured after 12 hrs by cell-Titer Glo luminescent cell viability assay; assay type: functional, cell-based
# Procedure, shortened: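 HT-29 cells pretreated with compound at 3 μM or DMSO, then given TNF-α 20 ng/mL, cycloheximide 5 μg/mL and z-VAD-fmk 20 μM for 12 h. Viability read by CellTiter-Glo luminescence.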
# [8] = target: Mixed lineage kinase domain-like protein (Homo sapiens) (UniProt Q8NB16); assay: Inhibition of MLKL phosphorylation in TNFalpha/smac mimetic/Z-VAD-fmk stimulated human HT-29 cells at 1 uM treated prior to TNFalpha/smac mimetic/Z-VAD-fmk stimulation and measured after 2 to 4 hrs by SDS-PAGE based immunoblot assay; assay type: cell-based
# Sequence of Mixed lineage kinase domain-like protein (Homo sapiens) (Q8NB16 whole entry, the tested form may be a part): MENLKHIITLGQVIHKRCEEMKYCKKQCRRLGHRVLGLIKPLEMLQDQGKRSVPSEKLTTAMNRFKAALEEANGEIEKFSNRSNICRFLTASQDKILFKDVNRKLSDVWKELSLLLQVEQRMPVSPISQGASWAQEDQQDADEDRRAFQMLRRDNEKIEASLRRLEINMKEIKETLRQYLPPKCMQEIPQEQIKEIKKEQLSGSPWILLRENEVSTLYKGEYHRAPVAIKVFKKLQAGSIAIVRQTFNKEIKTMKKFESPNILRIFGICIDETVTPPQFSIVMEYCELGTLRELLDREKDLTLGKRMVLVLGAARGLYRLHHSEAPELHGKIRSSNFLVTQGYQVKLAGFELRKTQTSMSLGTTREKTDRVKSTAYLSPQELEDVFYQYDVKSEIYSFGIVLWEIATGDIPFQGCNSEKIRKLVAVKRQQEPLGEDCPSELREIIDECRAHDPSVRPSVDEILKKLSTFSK
# Mus musculus [9] = assay: Protection against TNFalpha/Z-VAD-fmk-induced C57BL/6J mouse model of systemic inflammatory response syndrome assessed as increase in mouse survial at 5 to 50 mg/kg, po administered via gavage 2 hrs prior to Z-VAD-fmk addition for 15 mins followed by TNFalpha stimulation for 1 hr and subsequent Z-VAD-fmk addition meaured up to 50 hrs post TNFalpha stimulation; assay type: functional, organism-based
# Procedure, shortened: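 Female C57BL/6 mice, fasted overnight, n=10 per group. Compound given by oral gavage at 5, 25 or 50 mg/kg 2 h before TNF. z-VAD-fmk 180 µg i.p., then 15 min later mTNF-α 400 µg/kg i.v. in endotoxin-free PBS, then a further 70 µg z-VAD-fmk i.p. 1 h later. Body temperature and survival followed, compared with vehicle by one-way ANOVA.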
# [10] = Half-life in Sprague-Dawley rat at 1 mg/kg, iv by LC-tandem mass spectrometry analysis; assay type: ADME, organism-based; conditions: in vivo
# Procedure, shortened: (§1)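 Male Sprague-Dawley rats dosed once i.v. at 1 mg/kg or intragastrically at 5 mg/kg. Compound dissolved in 5% DMSO, 10% Tween 80, 75% physiological saline at 0.2 and 1 mg/mL. Blood taken at several time points, plasma spun at 4 °C, stored at -80 °C, assayed by LC/MS/MS. Parameters from individual animals by noncompartmental analysis.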
# [11] = Cmax in Sprague-Dawley rat at 1 mg/kg, iv by LC-tandem mass spectrometry analysis; assay type: ADME, organism-based; design: dose 1 mg/kg, route intravenous; conditions: in vivo; procedure, shortened: as §1
# [12] = AUC (0 to t) in Sprague-Dawley rat at 1 mg/kg, iv by LC-tandem mass spectrometry analysis; assay type: ADME, organism-based; conditions: in vivo; procedure, shortened: as §1
# [13] = Half-life in Sprague-Dawley rat at 5 mg/kg, po by LC-tandem mass spectrometry analysis; assay type: ADME, organism-based; conditions: in vivo; procedure, shortened: as §1
# [14] = AUC (0 to t) in Sprague-Dawley rat at 5 mg/kg, po by LC-tandem mass spectrometry analysis; assay type: ADME, organism-based; conditions: in vivo; procedure, shortened: as §1
# [15] = AUC (0 to infinity) in Sprague-Dawley rat at 5 mg/kg, po by LC-tandem mass spectrometry analysis; assay type: ADME, organism-based; design: dose 5 mg/kg, time infinity, route oral; conditions: in vivo; procedure, shortened: as §1
# Mus musculus [16] = assay: Protection against TNFalpha/Z-VAD-fmk-induced C57BL/6J mouse model of systemic inflammatory response syndrome at 25 mg/kg, po administered via gavage 2 hrs prior to Z-VAD-fmk addition for 15 mins followed by TNFalpha stimulation for 1 hr and subsequent Z-VAD-fmk addition meaured up to 50 hrs post TNFalpha stimulation relative to control; assay type: functional
# Procedure, shortened: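 Overnight-fasted C57BL/6 female mice, n=10 per group. Test compound was given by oral gavage 2 h before mTNF-α. z-VAD-fmk (180 µg) was injected ip, then 15 min later mTNF-α in endotoxin-free PBS was injected iv (400 µg/kg). A second z-VAD-fmk dose (70 µg) was given ip 1 h after TNF. Body temperature and survival were followed against vehicle. One-way ANOVA was used.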
# HT-29 [17] = assay: Effect on TNFalpha/smac mimetic-induced apoptosis in human HT-29 cells at 3 uM treated prior to TNFalpha/smac mimetic stimulation and measured after 20 hrs by cell-Titer Glo luminescent cell viability assay; conditions: ht-29, 20 h
smiles,measurement,setting,value
O=C(Nc1cccc(Br)c1)Nc1cc(Oc2ccc3nc(NC(=O)C4CC4)sc3c2)ccc1F,Ratio,Homo sapiens,> 61.7
same,Activity,[1],Not Active
same,Activity,[2],13%
same,Activity,[3],93%
same,Activity,[4],79%
same,Activity,[5],5.3%
same,Activity,[6],14%
same,Activity,HT-29 [7],Active
same,inhibition,[8],Active
same,Activity,Mus musculus [9],Active
same,half-life,[10],15.4 h
same,Cmax,[11],4600 ng/mL
same,AUC(0-t),[12],5560 ng·h/mL
same,half-life,[13],15.2 h
same,AUC(0-t),[14],7010 ng·h/mL
same,AUC(0-inf),[15],9320 ng·h/mL
same,Activity,Mus musculus [16],100%
same,Activity,HT-29 [17],Non-Toxic
